Results published in ChEMBL document CHEMBL4342435, “Synthesis of novel 4-Boc-piperidone chalcones and evaluation of their cytotoxic activity against highly-metastatic cancer cells” (Bioorg Med Chem Lett, 2020).
In brackets after ≈: the same amount, converted by molar mass. Activity calls are given as the source filed them. The rule behind the calls is not given here.

Experiments:
COLO 205 [1] = assay: Induction of apoptosis in human COLO205 cells at GI50 incubated for 24 hrs by Annexin V-FITC/Hoechst/propidium iodide staining based cell counting method (reference value: 10.7%); assay type: functional
COLO 205 [2] = assay: Induction of apoptosis in human COLO205 cells assessed as activation of caspases 7 at GI50 by fluorescent inhibitor probe FAM-DEVD-FMK staining based fluorescence assay (reference value: 15.3%); assay type: functional; set-up: scale not given: the % may be the effect or the level left
How it was run: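 COLO-205 cells treated at the concentrations listed in the GI50 table. Active caspases 3 and 7 labelled with the fluorescent inhibitor probe FAM-DEVD-FMK and read by flow cytometry. Untreated negative control, camptothecin positive control. Triplicate (N=3), P<0.05 versus vehicle.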

CWR22R [3] = assay: Antiproliferative activity human 22Rv1 cells assessed as reduction in Ki67 protein level at GI50 incubated for 48 hrs by DAPI staining based immunofluorescence assay; assay type: functional, cell-based
PC-3 [4] = assay: Growth inhibition of human PC3 cells incubated for 48 hrs by MTS assay; assay type: functional; conditions: PC-3, 48 h
How it was run: (§1)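 MTS viability on PC3 and 22RV1 prostate cancer cells after 48h incubation. […] DMSO control. Triplicates (N=3). One-way ANOVA with Dunnett's test, mean ± SEM, P<0.05.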

CWR22R [5] = assay: Growth inhibition of human 22Rv1 cells incubated for 48 hrs by MTS assay; assay type: functional; conditions: 22Rv1, 48 h; how it was run: as §1
PC-3 [6] = assay: Antiproliferative activity human PC3 cells assessed as reduction in Ki67 protein level at GI50 incubated for 48 hrs by DAPI staining based immunofluorescence assay; assay type: functional, cell-based
LoVo = assay: Growth inhibition of human LoVo cells incubated for 72 hrs by CellTiter-Glo luminescent cell viability; assay type: functional
COLO 205 [7] = assay: Growth inhibition of human COLO205 cells incubated for 72 hrs by CellTiter-Glo luminescent cell viability; assay type: functional; conditions: COLO 205, 72 h
[8] = Cytotoxicity against human CCD-18Co cells assessed as reduction in cell viability incubated for 72 hrs by CellTiter-Glo luminescent cell viability; assay type: cell-based
[9] = Selectivity index, ratio of GI50 for human CCD-18Co cells to GI50 for human LoVo cells
[10] = Selectivity index, ratio of GI50 for human CCD-18Co cells to GI50 for human COLO205 cells
[11] = Inhibition of TNFalpha-induced NFkappaB activation in human HEK293 cells preincubated for 16 hrs followed by TNFalpha addition and measured after 6 hrs by luminescence based assay; assay type: cell-based

GI50 (PC-3 [4]) [µg/mL] | GI50 (LoVo) [µg/mL] | GI50 (COLO 205 [7]) [µg/mL] | IC50 [11] [µg/mL] | SMILES | Activity (COLO 205 [1]) [%] | Activity (COLO 205 [2]) [%] | Activity (CWR22R [3]) | GI50 (CWR22R [5]) [µg/mL] | Activity (PC-3 [6]) | GI50 at 72 h [8] [µg/mL] | RatioGI50 [9] | RatioGI50 [10]
– | – | – | – | CC[C@@]1(O)C(=O)OCc2c1cc1n(c2=O)Cc2cc3ccccc3nc2-1 [CAMPTOTHECIN] | 37.3 | 59.3 | – | – | – | – | – | –
0.009 (≈ 0.0111 µM) | – | – | – | CC(=O)O[C@@]12CO[C@@H]1C[C@H](O)[C@@]1(C)C(=O)[C@H](O)C3=C(C)[C@@H](OC(=O)[C@H](O)[C@@H](NC(=O)OC(C)(C)C)c4ccccc4)C[C@@](O)([C@@H](OC(=O)c4ccccc4)[C@H]21)C3(C)C [DOCETAXEL ANHYDROUS] | – | – | Active | 0.006 (≈ 0.00743 µM) | Active | – | – | –
– | 4.1 (≈ 10.1 µM) | 11.7 (≈ 28.7 µM) | – | CC(C)(C)OC(=O)N1C/C(=C\c2cccc(O)c2)C(=O)/C(=C/c2cccc(O)c2)C1 | – | – | – | – | – | 6.4 (≈ 15.7 µM) | 1.6 | 0.5
13.8 (≈ 37.5 µM) | 4.3 (≈ 11.7 µM) | 12.7 (≈ 34.5 µM) | 7.7 (≈ 20.9 µM) | COc1cc(/C=C/C(=O)CC(=O)/C=C/c2ccc(O)c(OC)c2)ccc1O [CURCUMIN] | – | – | Active | 14.3 (≈ 38.8 µM) | Active | 7.2 (≈ 19.5 µM) | – | –
– | 4.6 (≈ 8.99 µM) | 4.5 (≈ 8.8 µM) | 27.2 (≈ 53.2 µM) | CC(C)(C)OC(=O)N1C/C(=C\c2ccccc2C(F)(F)F)C(=O)/C(=C/c2ccccc2C(F)(F)F)C1 | 35 | 31.5 | – | – | – | 7.6 (≈ 14.9 µM) | 1.7 | 1.7
– | 9.6 (≈ 20.5 µM) | 27.4 (≈ 58.6 µM) | – | COc1cc(/C=C2\CN(C(=O)OC(C)(C)C)C/C(=C\c3ccc(O)c(OC)c3)C2=O)ccc1O | – | – | – | – | – | 18.3 (≈ 39.1 µM) | 1.9 | 0.7
22.9 (≈ 56.2 µM) | 3.5 (≈ 8.59 µM) | 20.9 (≈ 51.3 µM) | – | CC(C)(C)OC(=O)N1C/C(=C\c2ccc(O)cc2)C(=O)/C(=C/c2ccc(O)cc2)C1 | – | – | Active | 17.1 (≈ 42 µM) | Active | 6.4 (≈ 15.7 µM) | 1.8 | 0.3
– | 2 (≈ 4.04 µM) | 0.84 (≈ 1.7 µM) | – | COc1ccc(/C=C2\CN(C(=O)OC(C)(C)C)C/C(=C\c3ccc(OC)cc3OC)C2=O)c(OC)c1 | 62 | 35.7 | – | – | – | 1.2 (≈ 2.42 µM) | – | 1.4
– | 6.1 (≈ 16.2 µM) | 34.7 (≈ 92.4 µM) | – | CC(C)(C)OC(=O)N1C/C(=C\c2ccccc2)C(=O)/C(=C/c2ccccc2)C1 | – | – | – | – | – | 12.4 (≈ 33 µM) | 2 | 0.4

SMILES | GI50 (PC-3 [4]) [µg/mL] | GI50 (LoVo) [µg/mL] | GI50 (COLO 205 [7]) [µg/mL] | IC50 [11] [µg/mL] | Activity (COLO 205 [1]) [%] | Activity (COLO 205 [2]) [%] | Activity (CWR22R [3]) | GI50 (CWR22R [5]) [µg/mL] | Activity (PC-3 [6]) | GI50 at 72 h [8] [µg/mL] | RatioGI50 [9] | RatioGI50 [10]
COc1cc(/C=C/C(=O)/C=C/c2ccc(O)c(OC)c2)ccc1O | 24.8 (≈ 76 µM) | 10 (≈ 30.6 µM) | 19.4 (≈ 59.4 µM) | – | – | – | Active | 22.7 (≈ 69.6 µM) | – | 15.1 (≈ 46.3 µM) | 1.5 | 0.8
